From PubChem
Only some compounds are listed: those with a hit (about 2.9% of all), similar ones and a draw of the others.
Runt-SMMHC FRET: Runt domain-CBFb-SMMHC interaction inhibition. hit rate 0.74% among 220,000. inhibition, % at 20 µM. Cerulean-Runt/Venus-CBFb-SMMHC FRET ratio 530/480, 1 h. Q01196+Q13951;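 active = mean inhibition across duplicate retests at 20 µM reaching about 50%, limit read from the data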;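 note: inhibitors lower the FRET ratio by blocking Runt binding to CBFb-SMMHC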
Target sequence (Q01196 whole entry, looked up, the tested form may be a part): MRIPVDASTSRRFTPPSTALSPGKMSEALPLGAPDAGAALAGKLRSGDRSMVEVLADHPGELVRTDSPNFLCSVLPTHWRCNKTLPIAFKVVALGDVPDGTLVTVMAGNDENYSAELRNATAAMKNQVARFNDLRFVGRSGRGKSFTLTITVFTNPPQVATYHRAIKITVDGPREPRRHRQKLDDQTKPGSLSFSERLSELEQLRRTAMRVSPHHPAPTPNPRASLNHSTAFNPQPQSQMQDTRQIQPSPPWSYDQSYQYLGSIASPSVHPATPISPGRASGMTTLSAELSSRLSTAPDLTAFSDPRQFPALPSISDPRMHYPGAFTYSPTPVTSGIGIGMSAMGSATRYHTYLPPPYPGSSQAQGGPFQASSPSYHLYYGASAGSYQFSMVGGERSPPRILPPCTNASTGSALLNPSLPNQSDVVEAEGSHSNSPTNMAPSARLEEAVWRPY
Target sequence (Q13951 whole entry, looked up, the tested form may be a part): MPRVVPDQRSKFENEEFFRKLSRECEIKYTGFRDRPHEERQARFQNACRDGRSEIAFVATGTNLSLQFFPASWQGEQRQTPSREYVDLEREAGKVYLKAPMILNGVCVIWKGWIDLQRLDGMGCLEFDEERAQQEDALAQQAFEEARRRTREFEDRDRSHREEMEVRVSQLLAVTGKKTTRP
RBBP9 inhibitor: blocks human serine hydrolase RBBP9 | recombinant RBBP9, FP-Rh probe fluorescence polarization | inhibition, % at 7.94 µM | hit rate 0.2% among 220,000 | AID 1515;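 active = inhibition above the campaign mean of all tested compounds plus 3 SD, cut at about 14% in these data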
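Measured by: FP readout at 525/598 nm; material: recombinant human RBBP9; also added: Serine-hydrolase probe FP-Rh, 375 nM pre-mixing; medium: Tris buffer pH 8.0, NaCl, Pluronic; replication: one well per compound; doses: one concentration, 7.94 µM nominal, 0.794% DMSO; timing: preincubation 30 min plus labeling 45 min at 25 °C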
Hck Nef HTS: human Hck-Nef kinase inhibition. Recombinant Hck-YEEI plus Nef, Z-Lyte FRET kinase assay. hit rate 0.68% among 220,000. inhibition, % at 20 µM. AID 463187. P08631;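 active = Hck-Nef kinase inhibition above about 50%, limit read from the data; inactive = inhibition below that limit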
PfM18AAP inh: blocks P. falciparum M18 aspartyl aminopeptidase; recombinant PfM18AAP, H-Glu-NHMec fluorogenic cleavage; inhibition, % at 7.35 µM; hit rate 1.2% among 290,000; AID 1822;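 active = inhibition above the campaign mean inhibition over all tested compounds plus 3 SD, cut at about 28% in these data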
Runt-CBFb FRET: inhibitors of human RUNX1 Runt domain binding to CBFb | Q01196+Q13951 | Cerulean-Runt/Venus-CBFb FRET ratio 530/480, 1 h | inhibition, % at 20 µM | hit rate 0.46% among 220,000;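 active = inhibition over about 50% at 20 µM in the single-dose screen, limit read from the data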
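Doses: 20 µM compound in 1% DMSO | Material: Cerulean-labeled Runt domain protein | Amount: Each fluorescent fusion protein 100 nM | Schedule: Two 1 h room-temperature incubations shielded from light | Measured by: FRET fluorescence | Evaluation: Loss of energy transfer signal | Controls: Unlabeled CBFb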
RanGTP-Imp inh: disruptors of Ran-importin-beta complex formation – biochemical, FRET, CFP-Ran, YFP-importin-beta, homogeneous, primary screen; inhibition, % (no concentration beside the values); cell-free CFP-Ran/YFP-importin-beta FRET ratio; hit rate 1.1% among 300,000;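 active = more than half of the replicate wells show a fall in the fluorescence ratio signal beyond about 16%, limit read from the data, passing the limit was not always enough; inconclusive = exactly half of the replicate wells pass the set limit; inactive = fewer than half of replicates pass the limit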
Large screens that a line does not name were inactive.

Cc1c(N2C(=O)c3ccccc3C2=O)c(=O)n(-c2ccccc2)n1C	none
COc1cccc(C2C=C(c3ccc(Br)s3)Nc3ncnn32)c1OC (stereo unspecified)	Runt-SMMHC FRET 63, PfM18AAP inh 32
CC1CCc2cc(F)ccc2N1C(=O)c1cccnc1 (stereo unspecified)	none (no result: Runt-SMMHC FRET, RBBP9 inhibitor, Hck Nef HTS, Runt-CBFb FRET)
Cc1c(OC(=O)CNC(=O)OC(C)(C)C)ccc2c3c(c(=O)oc12)CCC3	Runt-SMMHC FRET 83.2, Hck Nef HTS 64.0 (not shown: RanGTP-Imp inh)
Oc1c(Cl)cc(Cl)cc1/C=N/NC(=S)NC1CC2C=CC1C2 (stereo unspecified)	Runt-SMMHC FRET 90
COc1ccc2cc(C3CC(c4ccco4)=NN3C(=O)CCC(=O)O)c(Cl)nc2c1 (stereo unspecified)	none
CC(=O)COC(=O)c1ccc2noc(-c3ccccc3)c2c1	PfM18AAP inh 30.2 (no result: Runt-SMMHC FRET, RBBP9 inhibitor, Hck Nef HTS, Runt-CBFb FRET)
CCCCN1C(=O)Cc2c1nc(N)c1c(N)nc(N(CCC)CCC)c(C#N)c21	Runt-CBFb FRET 103.3
Cc1ccc(-n2c(C)cc3c2CC(C)(C)CC3=O)cc1C	none
CC(=O)Oc1ccc2c3c(c(=O)oc2c1)CCCC3	none (no result: Runt-SMMHC FRET, RBBP9 inhibitor, Hck Nef HTS, Runt-CBFb FRET)
Cc1cccc(NC(=O)CN2C(=O)S/C(=C\c3ccc(-c4cccc(C(=O)O)c4C)o3)C2=O)c1	RanGTP-Imp inh 41
COc1ccc(S(=O)(=O)NCC2CCCO2)c(Cl)c1Cl (stereo unspecified)	none (no result: Runt-SMMHC FRET, RBBP9 inhibitor, Hck Nef HTS, Runt-CBFb FRET)
CCOC(=O)N1CCN(C/C(Cl)=C/c2ccccc2)CC1	none (no result: Runt-SMMHC FRET, RBBP9 inhibitor, Hck Nef HTS, Runt-CBFb FRET)
Cc1cc2occ(CC(=O)N(C)CC(=O)Nc3cccc(F)c3)c2cc1C	none (no result: Runt-SMMHC FRET, RBBP9 inhibitor, Hck Nef HTS, Runt-CBFb FRET)
CCN1CCc2c(sc(NC(=O)c3ccc4ccccc4c3)c2C(N)=O)C1	none (no result: Runt-SMMHC FRET, RBBP9 inhibitor, Hck Nef HTS, Runt-CBFb FRET, RanGTP-Imp inh)
CCCCC1OC23CCCCC2C(C#N)(C#N)C1(C#N)C(=N)O3 (stereo unspecified)	RanGTP-Imp inh 52.6
CCOC(=O)c1sc2c(c1C)C(c1cccs1)C1=C(CCCC1=O)N2 (stereo unspecified)	Runt-SMMHC FRET 111.4, Runt-CBFb FRET 99.3, RanGTP-Imp inh inconclusive
COc1ccc(Nc2nc3ccccc3nc2-n2nc(C)cc2C)cc1	none
O=C(c1ccc(=O)[nH]c1)N1CCN(S(=O)(=O)c2cc(C(F)(F)F)ccc2Cl)CC1	none (no result: Runt-SMMHC FRET, RBBP9 inhibitor, Hck Nef HTS, Runt-CBFb FRET)
CCCCNC(=S)NNC(=O)c1ccoc1C	PfM18AAP inh 29.2
CSCC[C@H](NC(=O)[C@H](Cc1ccccc1)n1c(=O)[nH]c2ccccc2c1=O)C(=O)N1CCC(C(=O)O)CC1	RanGTP-Imp inh inconclusive (no result: Runt-SMMHC FRET, RBBP9 inhibitor, Hck Nef HTS, Runt-CBFb FRET)
Cc1ccc(C)c(OC(=O)c2cccc(S(=O)(=O)N3CCN(C)CC3)c2)c1	none (no result: Runt-SMMHC FRET, RBBP9 inhibitor, Hck Nef HTS, Runt-CBFb FRET)
CCn1c(=O)n(CC(=O)NCC2CCCO2)c(=O)c2c3c(sc21)COC(C)(C)C3 (stereo unspecified)	none (no result: Runt-SMMHC FRET, RBBP9 inhibitor, Hck Nef HTS, Runt-CBFb FRET)
Cc1c(O)ccc2c3c(c(=O)oc12)CCCC3	Runt-SMMHC FRET 90, Runt-CBFb FRET 75 (no result: RanGTP-Imp inh)
CCCCCCOC(=O)C(C#N)c1nc2ccccc2nc1N1CCN(CC)CC1 (stereo unspecified)	none
CCOC(=O)c1cc(C#N)c(SCC(=O)c2cc(C#N)c(SC)nc2C)nc1C	RanGTP-Imp inh 20 (no result: RBBP9 inhibitor, Hck Nef HTS, PfM18AAP inh)
CC(C)CN(Cc1c(O)ccc2c3c(c(=O)oc12)CCC3)CC(C)C	Runt-SMMHC FRET 100
Cc1cc(Nc2c(C)n(C)n(-c3ccccc3)c2=O)n2c(nc3ccccc32)c1C#N	RanGTP-Imp inh 107
COc1ccc(C(CNc2ccc(C(F)(F)F)cn2)N(C)C)cc1OC (stereo unspecified)	none (no result: Runt-SMMHC FRET, RBBP9 inhibitor, Hck Nef HTS, Runt-CBFb FRET)
CCN1CCc2c(sc(NC(=O)CN3C(=O)c4ccccc4C3=O)c2C(N)=O)C1	Runt-SMMHC FRET 102, Runt-CBFb FRET 62
N#Cc1cnn2c3c(cnc12)C(=O)N1CCc2ccccc2C1C3 (stereo unspecified)	Runt-SMMHC FRET 86, Runt-CBFb FRET 92, RanGTP-Imp inh inconclusive
CCCCOc1ccccc1C1C(C(=O)OC)=C(C)N(C)C(C)=C1C(=O)OC	none
O=C(Nc1ccc(N2CCCC2)cc1)c1cc([N+](=O)[O-])ccc1N1CCOCC1	none (no result: Runt-SMMHC FRET, RBBP9 inhibitor, Hck Nef HTS, Runt-CBFb FRET)
CCSC(=S)c1c(C)[nH]n(-c2ccccc2)c1=O	none
COc1cccc(C(O)c2nccn2Cc2ccccc2)c1OC (stereo unspecified)	none (no result: Runt-SMMHC FRET, RBBP9 inhibitor, Hck Nef HTS, Runt-CBFb FRET)
CCN1CCN(S(=O)(=O)c2ccc(C(=O)Nc3sc4c(c3C(N)=O)CCN(CC)C4)cc2)CC1	RanGTP-Imp inh 58 (no result: Runt-SMMHC FRET, RBBP9 inhibitor, Hck Nef HTS, Runt-CBFb FRET)
O=C(O)c1cc(-c2ccc(/C=C3\NC(=O)N(c4ccccc4)C3=O)o2)ccc1Cl	Runt-SMMHC FRET 82.5
COC(=O)c1scc2c(=O)cc(C(F)(F)F)[nH]c12	Runt-SMMHC FRET 84, RanGTP-Imp inh 117
